The record followed here is ChEMBL document CHEMBL3853307, “Anti-inflammatory Effect of Methyl Gallate on Experimental Arthritis: Inhibition of Neutrophil Recruitment, Production of Inflammatory Mediators, and Activation of Macrophages” (J Nat Prod, 2016).

Molecules are shown by their SMILES. Activity calls are given as the source filed them. The rule behind the calls is not given here.

Test [1] concerns Mus musculus. The test can be described thus: Antiinflammatory activity in C57BL/6 mouse assessed as inhibition of zymosan-induced knee joint edema formation at 10 mg/kg, ip administered 1 hr prior to zymosan challenge measured at 6 hrs relative to control. It counts as functional. As to conditions: C57BL/6, Knee joint. The procedure, abridged:
(§1)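 Male C57BL/6 mice, fasted overnight, dosed orally (vehicle saline/water, 200 μL) or i.p. 1 h before zymosan (500 μg in 25 μL saline, i.a., left knee). Knee swelling measured as change in transverse diameter from basal by digital caliper (mm). Synovial washes (PBS/EDTA) counted on a particle counter; differentials from May-Grünwald-Giemsa cytospins, cells ×10^5/cavity. Sampled at 6 and/or 24 h; seven mice/group.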

For test [2], the system named is Mus musculus. The test can be described thus: Antiinflammatory activity in C57BL/6 mouse assessed as inhibition of zymosan-induced knee joint edema formation at 10 mg/kg, ip administered 1 hr prior to zymosan challenge measured at 24 hrs relative to control. It counts as functional. The settings on record: C57BL/6, Knee joint. A digest of the protocol:
as §1

In test [3] the test system is Mus musculus. The test can be described thus: Antiinflammatory activity in C57BL/6 mouse assessed as inhibition of zymosan-induced total leukocyte accumulation in articular cavity at 10 mg/kg, ip administered 1 hr prior to zymosan challenge measured at 6 to 24 hrs. It counts as functional, organism-based. A digest of the protocol:
as §1

Test [4] relates to Mus musculus. The test can be described thus: Antiinflammatory activity in C57BL/6 mouse assessed as inhibition of zymosan-induced neutrophil migration in articular cavity at 10 mg/kg, ip administered 1 hr prior to zymosan challenge measured at 6 to 24 hrs. It counts as functional, organism-based. The procedure, abridged:
as §1

Test [5] deals with Mus musculus. The test can be described thus: Antiinflammatory activity in C57BL/6 mouse assessed as inhibition of zymosan-induced mononuclear cells migration in articular cavity at 10 mg/kg, ip administered 1 hr prior to zymosan challenge measured at 6 to 24 hrs. The format is functional, organism-based. A digest of the protocol: as §1
The subject of test [6] is Mus musculus. The test can be described thus: Antiinflammatory activity in C57BL/6 mouse assessed as inhibition of zymosan-induced synovial hyperplasia at 10 mg/kg, ip administered 1 hr prior to zymosan challenge measured at 6 to 24 hrs by hematoxylin and eosin staining-based optical microscopy. It counts as functional, organism-based. A digest of the protocol: (§2)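 Mice dosed orally or i.p. 1 h before i.a. zymosan (500 μg/cavity) or saline. Whole knees taken at 6 and 24 h from six mice, fixed in 10% formalin 48 h, decalcified in 10% EDTA/PBS 1−2 weeks, paraffin-embedded. 5 μm sections H&E-stained and examined by light microscopy. Parameter scores summed into an arthritis index; means ± SEM, two experiments.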

In test [7] the test system is Mus musculus. The test can be described thus: Antiinflammatory activity in C57BL/6 mouse assessed as inhibition of zymosan-induced infiltration of inflammatory cells into synovial tissue at 10 mg/kg, ip administered 1 hr prior to zymosan challenge measured at 6 to 24 hrs by hematoxylin and eosin staining-based optical microscopy. The format is functional, organism-based. A digest of the protocol: as §2

The test system of test [8] is Mus musculus. The test can be described thus: Antiinflammatory activity in C57BL/6 mouse assessed as inhibition of zymosan-induced bleeding in synovial tissue at 10 mg/kg, ip administered 1 hr prior to zymosan challenge measured at 6 to 24 hrs by hematoxylin and eosin staining-based optical microscopy. It counts as functional, organism-based. The procedure, abridged: as §2

Test [9] concerns Mus musculus. The test can be described thus: Antiinflammatory activity in C57BL/6 mouse assessed as inhibition of zymosan-induced arthritis score at 10 mg/kg, ip administered 1 hr prior to zymosan challenge measured at 6 to 24 hrs by hematoxylin and eosin staining-based optical microscopy. The format is functional, organism-based. A digest of the protocol: as §2
Test [10] has as its system Mus musculus. Nature of the test: Antiinflammatory activity in C57BL/6 mouse assessed as inhibition of zymosan-induced IL6 production in cell-free supernatant of knee joint synovial washes at 10 mg/kg, ip administered 1 hr prior to zymosan challenge measured at 6 to 24 hrs by sandwich ELISA method. The format is functional, organism-based. The procedure, abridged:
(§3)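 Male C57BL/6 mice (18−22 g), fasted overnight, dosed orally (in filtered water, 200 μL) or i.p. 1 h before i.a. zymosan (500 μg in 25 μL saline) into left knee; contralateral knee got vehicle. Synovial cavity washed twice with 150 μL PBS/10 mM EDTA at 6 and 24 h; washes spun 400g 10 min, 4 °C. Cytokines measured by sandwich ELISA, LTB4/PGE2 by EIA (pg/mL); six mice/group, two experiments.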

Test [11] deals with Mus musculus. The test can be described thus: Antiinflammatory activity in C57BL/6 mouse assessed as inhibition of zymosan-induced TNFalpha production in cell-free supernatant of knee joint synovial washes at 10 mg/kg, ip administered 1 hr prior to zymosan challenge measured at 6 to 24 hrs by sandwich ELISA method. It counts as functional, organism-based. The procedure, abridged:
as §3
Background: ELISA stands for enzyme-linked immunosorbent assay.

The test system of test [12] is Mus musculus. Nature of the test: Antiinflammatory activity in C57BL/6 mouse assessed as inhibition of zymosan-induced IL-1beta production in cell-free supernatant of knee joint synovial washes at 10 mg/kg, ip administered 1 hr prior to zymosan challenge measured at 6 to 24 hrs by sandwich ELISA method. The format is functional, organism-based. A digest of the protocol:
as §3

Test [13] concerns Mus musculus. Nature of the test: Antiinflammatory activity in C57BL/6 mouse assessed as inhibition of zymosan-induced CXCL1/KC production in cell-free supernatant of knee joint synovial washes at 10 mg/kg, ip administered 1 hr prior to zymosan challenge measured at 6 to 24 hrs by sandwich ELISA method. The format is functional, organism-based. The procedure, abridged:
as §3

Test [14] deals with Mus musculus. The test can be described thus: Antiinflammatory activity in C57BL/6 mouse assessed as inhibition of zymosan-induced PGE2 production in cell-free supernatant of knee joint synovial washes at 10 mg/kg, ip administered 1 hr prior to zymosan challenge measured at 6 to 24 hrs by immunosorbent assay. The format is functional, organism-based. The procedure, abridged: as §3

The subject of test [15] is Mus musculus. Nature of the test: Antiinflammatory activity in C57BL/6 mouse assessed as inhibition of zymosan-induced LTB4 production in cell-free supernatant of knee joint synovial washes at 10 mg/kg, ip administered 1 hr prior to zymosan challenge measured at 6 to 24 hrs by immunosorbent assay. It counts as functional, organism-based. A digest of the protocol: as §3

In test [16] the test system is Neutrophil. Nature of the test: Antiinflammatory activity in C57BL/6 mouse neutrophils assessed as inhibition of CXCL1/KC-induced neutrophil chemotaxis at 50 nM preincubated for 1 hr followed by CXCL1/KC-induction measured after 1 hr by Wright-Giemsa staining-based light microscopic method. It counts as functional, cell-based. A digest of the protocol:
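Bone marrow neutrophils from C57BL/6 femurs, purified on a 65%/72% Percoll gradient (~85−90% purity). 10^5 cells preincubated 1 h with compound or medium, then placed in a 48-well Boyden chamber over CXCL-1/KC (250 nM) across a 5 μm polycarbonate filter, 60 min at 37 °C, 5% CO2. Filter Wright-Giemsa stained; migrated cells counted in 15 fields; quadruplicate wells.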

Test [17] deals with J774.A1. Nature of the test: Antiinflammatory activity in mouse J774A.1 cells assessed as inhibition of zymosan and IFNgamma-induced IL6 production in cell-free supernatant at 1 uM preincubated for 1 hr followed by zymosan and IFNgamma addition measured after 24 hrs by sandwich ELISA. It counts as functional, cell-based. A digest of the protocol: (§4)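 J774A.1 macrophages (1 × 10^5/well, RPMI/10% FBS) adhered 24 h, preincubated 1 h with compound (0.1−10 μM) or dexamethasone (1 μM), then stimulated with zymosan (10 μg per 10^5 cells) and/or IFN-γ (25 U/mL) for 24 h. Supernatant IL-6 by sandwich ELISA; nitrite by Griess reaction at 540 nm. Quadruplicate wells, two experiments.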

The subject of test [18] is J774.A1. The test can be described thus: Antiinflammatory activity in mouse J774A.1 cells assessed as inhibition of zymosan and IFNgamma-induced COX2 expression at 1 uM preincubated for 1 hr followed by zymosan and IFNgamma addition measured after 24 hrs by Western blot analysis. It counts as functional, cell-based. A digest of the protocol:
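J774A.1 cells in six-well plates pretreated 1 h (0.1−10 μM) before zymosan (10 μg per 10^5 cells) and/or IFN-γ (25 U/mL) for 24 h. Lysates (Tris/NaCl/MgCl2/0.5% NP40 with protease inhibitors); 30 μg protein run on 7.5% SDS-PAGE, transferred to PVDF, probed for COX-2, iNOS and α-tubulin.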
For orientation: In western blotting, separated proteins are transferred to a membrane and probed.

Test [19] deals with J774.A1. The test can be described thus: Antiinflammatory activity in mouse J774A.1 cells assessed as inhibition of zymosan and IFNgamma-induced nitric oxide production at 1 uM preincubated for 1 hr followed by zymosan and IFNgamma addition measured after 24 hrs by colorimetric Griess test. It counts as functional, cell-based. The procedure, abridged: as §4
(The Griess reaction detects nitrite, a stable product of nitric oxide.)

With `C[C@@H]1C[C@H]2[C@@H]3CCC4=CC(=O)C=C[C@]4(C)[C@@]3(F)[C@@H](O)C[C@]2(C)[C@@]1(O)C(=O)CO` [DEXAMETHASONE], the inhibition in vivo at 10 mg/kg in test [1] was determined as 42%; in test [2], 48%. For the same compound, the inhibition result in test [3], in test [4], in test [5], in test [6], in test [7] and in [8] was “Active” each time. Besides, the inhibition result in test [9], in [10], in test [11], in [12], in [13] and in test [14] was “Active” throughout. The inhibition entry in [15], in [16], in [17], in [18] and in [19] was “Active” each time.

As usually defined, the inhibition in vivo is the percentage by which the read-out fell short of the control.
